From ChEMBL document CHEMBL4251655 (Eur J Med Chem, 2018)

Legend:
[1] = Lipophilicity, log D at pH 7.4 by shake flask method; settings: buffer
[2] = biological target: T1, Mitogen-activated protein kinase kinase kinase 5 (Homo sapiens, UniProt Q99683); test: Inhibition of recombinant full length human GST-tagged ASK1 expressed in baculovirus expression system using STK3 peptide substrate preincubated for 15 mins followed by substrate addition measured after 90 mins in presence of 1 mM ATP by HTRF assay
T1 sequence (Q99683 whole entry): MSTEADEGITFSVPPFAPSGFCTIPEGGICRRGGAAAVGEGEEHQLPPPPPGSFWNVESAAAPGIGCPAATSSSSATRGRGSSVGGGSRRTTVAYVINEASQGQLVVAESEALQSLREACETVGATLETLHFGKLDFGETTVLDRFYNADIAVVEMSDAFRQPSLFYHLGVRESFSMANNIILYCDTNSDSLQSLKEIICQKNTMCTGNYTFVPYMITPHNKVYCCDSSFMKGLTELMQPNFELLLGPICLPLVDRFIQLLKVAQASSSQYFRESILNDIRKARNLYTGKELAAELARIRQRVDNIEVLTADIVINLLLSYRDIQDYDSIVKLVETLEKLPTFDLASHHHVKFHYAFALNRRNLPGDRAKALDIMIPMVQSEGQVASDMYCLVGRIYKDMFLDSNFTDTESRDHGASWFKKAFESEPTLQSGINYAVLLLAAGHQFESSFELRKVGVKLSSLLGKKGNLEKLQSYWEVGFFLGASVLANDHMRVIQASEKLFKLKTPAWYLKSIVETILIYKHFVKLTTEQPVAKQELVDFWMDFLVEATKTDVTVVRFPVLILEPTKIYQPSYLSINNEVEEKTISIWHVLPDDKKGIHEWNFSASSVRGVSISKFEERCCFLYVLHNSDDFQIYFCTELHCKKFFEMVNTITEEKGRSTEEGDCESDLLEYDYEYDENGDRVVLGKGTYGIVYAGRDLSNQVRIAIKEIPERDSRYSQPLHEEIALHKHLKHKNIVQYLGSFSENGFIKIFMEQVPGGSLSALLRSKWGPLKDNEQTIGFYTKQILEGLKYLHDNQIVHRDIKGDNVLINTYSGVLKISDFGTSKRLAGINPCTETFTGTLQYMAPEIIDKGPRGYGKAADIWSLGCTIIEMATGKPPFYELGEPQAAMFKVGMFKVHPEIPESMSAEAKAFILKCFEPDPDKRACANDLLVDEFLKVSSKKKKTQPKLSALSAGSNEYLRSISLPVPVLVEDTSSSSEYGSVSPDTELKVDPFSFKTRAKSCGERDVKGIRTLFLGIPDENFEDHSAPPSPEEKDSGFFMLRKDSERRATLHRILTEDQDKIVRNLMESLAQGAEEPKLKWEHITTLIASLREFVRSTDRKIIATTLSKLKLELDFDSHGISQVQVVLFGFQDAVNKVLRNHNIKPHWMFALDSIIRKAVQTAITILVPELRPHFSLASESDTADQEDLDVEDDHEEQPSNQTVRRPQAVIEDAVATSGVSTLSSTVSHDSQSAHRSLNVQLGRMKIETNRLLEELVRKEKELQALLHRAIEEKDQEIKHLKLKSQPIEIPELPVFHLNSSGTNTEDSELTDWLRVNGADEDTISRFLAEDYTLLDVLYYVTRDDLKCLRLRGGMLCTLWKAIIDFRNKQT
How it was run: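 Full-length recombinant human ASK1 (3 nM final) in kinase buffer with 5 mM MgCl2 and 1 mM DTT, preincubated with compound 15 min at 25 °C. Reaction started with ATP (1 mM) and STK3 peptide (1 µM final), run 90 min at room temperature, 2% DMSO. Stopped with EDTA detection mix, HTRF read after 2 h. Kiapp fitted by Morrison or competitive equation, converted to IC50 by Cheng-Prusoff using ATP Km 48 µM. Mean of at least two determinations.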

[3] = Permeability of the compound in RRCK cells; format: ADME, cell-based, Canis lupus familiaris, MDCKII-LE; settings: dog, MDCK; read-out: permeability
[4] = biological target: T1, Mitogen-activated protein kinase kinase kinase 5; test: Inhibition of recombinant full length human ASK1 expressed in HEK293/AP1-Luc cells assessed as reduction in p38 phosphorylation after 18 hrs by HTRF assay; format: cell-based
How it was run: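 HEK293/AP-1luc cells stably overexpressing wild-type human full-length ASK1 (constitutively active, no stimulus), seeded at 25K cells/well, held 8 h at 37 °C, then switched to Optimem with Geneticin. Compound dilution series added (final DMSO 0.5%) for 18 h at 37 °C, 5% CO2. Cells lysed 1 h at room temperature; phospho-p38 read by HTRF after overnight (18 h) detection. Mean of at least two determinations.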

CC(C)n1cnnc1-c1cccc(NC(=O)c2cccc(-c3ncc[nH]3)c2)n1
logD [1]: 2.4
IC50 [2]: 170 nM

CCS(=O)(=O)Nc1cccc(C(=O)Nc2cccc(-c3nncn3C(C)C)n2)c1
logD [1]: 1.7
IC50 [2]: 73 nM

CCS(=O)(=O)Nc1ccc(OC)c(C(=O)Nc2cccc(-c3nncn3C(C)C)n2)c1
logD [1]: 2.2
Papp [3]: 5.6 ×10⁻⁶ cm/s
IC50 [2]: 0.32 nM
IC50 [4]: 41 nM

CNC(=O)c1ccc(OC)c(C(=O)Nc2cccc(-c3nncn3C(C)C)n2)c1
logD [1]: 1.8
Papp [3]: 9.8 ×10⁻⁶ cm/s
IC50 [2]: 2.4 nM
IC50 [4]: 272 nM

CC(C)n1cnnc1-c1cccc(NC(=O)c2cccc(C(N)=O)c2)n1
IC50 [2]: 580 nM
